Key:
A549 = assay: Cytotoxicity against human A549 cells; assay type: functional, cell-based
Histone deacetylase = assay: Inhibition of HDAC in human Hela cell nuclear extract after 15 mins; assay type: protein assay
HCT-116 = assay: Cytotoxicity against human HCT116 cells; assay type: functional, cell-based
K562 = assay: Cytotoxicity against human K562 cells; assay type: functional, cell-based
[1] = Oral bioavailability in CD1 mouse at 15 mg/kg; settings: in vivo
Histone deacetylase 2 = Histone deacetylase 2 (Homo sapiens, UniProt Q92769); assay: Inhibition of HDAC2 (unknown origin)
[2] = Cmax in CD1 mouse at 5 mg/kg, iv; assay type: ADME, organism-based; design: dose 5 mg/kg, route intravenous; settings: in vivo
Outline: (§1)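 CD-1 mice got single doses of 5 mg/kg iv or 15 mg/kg orally. The iv vehicle was water with 3% DMSO and 9.7% encapsin. The oral vehicle was water with 5% DMSO and 9.5% encapsin. Plasma PK parameters were calculated, including AUC0–∞, clearance, half-life, Vss, cmax and oral bioavailability.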

[3] = target: T1, Protein deacetylase HDAC6 (Homo sapiens, UniProt Q9UBN7); assay: Inhibition of HDAC6 (unknown origin)
T1 sequence (Q9UBN7 whole entry): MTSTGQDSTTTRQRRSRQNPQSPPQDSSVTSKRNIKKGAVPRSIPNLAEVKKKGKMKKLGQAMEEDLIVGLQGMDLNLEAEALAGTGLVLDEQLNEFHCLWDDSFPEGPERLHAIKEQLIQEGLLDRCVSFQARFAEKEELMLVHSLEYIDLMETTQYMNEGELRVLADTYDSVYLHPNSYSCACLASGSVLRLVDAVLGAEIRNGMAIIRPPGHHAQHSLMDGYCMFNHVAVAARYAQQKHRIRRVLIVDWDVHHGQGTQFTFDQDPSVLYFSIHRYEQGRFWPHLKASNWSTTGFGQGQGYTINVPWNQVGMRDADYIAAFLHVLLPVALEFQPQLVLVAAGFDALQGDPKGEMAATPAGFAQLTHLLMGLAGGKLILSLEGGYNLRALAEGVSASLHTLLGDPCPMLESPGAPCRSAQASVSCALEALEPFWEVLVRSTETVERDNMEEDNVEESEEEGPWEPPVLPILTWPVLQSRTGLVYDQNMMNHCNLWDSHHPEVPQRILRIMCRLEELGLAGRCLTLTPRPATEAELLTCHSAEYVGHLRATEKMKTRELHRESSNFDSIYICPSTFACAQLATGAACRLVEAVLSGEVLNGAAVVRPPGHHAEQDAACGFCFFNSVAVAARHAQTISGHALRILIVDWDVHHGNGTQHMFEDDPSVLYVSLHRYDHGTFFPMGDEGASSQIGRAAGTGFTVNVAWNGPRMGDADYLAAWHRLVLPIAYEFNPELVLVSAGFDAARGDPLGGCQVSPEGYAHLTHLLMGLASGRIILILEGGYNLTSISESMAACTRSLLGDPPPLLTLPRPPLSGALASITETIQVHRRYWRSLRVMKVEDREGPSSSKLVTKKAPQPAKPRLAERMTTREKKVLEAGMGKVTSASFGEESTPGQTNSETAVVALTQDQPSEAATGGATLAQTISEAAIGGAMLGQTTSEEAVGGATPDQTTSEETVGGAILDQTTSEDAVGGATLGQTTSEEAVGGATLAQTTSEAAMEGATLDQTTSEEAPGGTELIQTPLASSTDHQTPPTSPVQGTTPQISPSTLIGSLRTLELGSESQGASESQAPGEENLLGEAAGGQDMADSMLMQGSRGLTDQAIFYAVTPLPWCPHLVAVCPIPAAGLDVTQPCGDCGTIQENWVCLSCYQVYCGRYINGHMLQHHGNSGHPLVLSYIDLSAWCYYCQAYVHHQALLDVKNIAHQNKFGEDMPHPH

[4] = Cmax in CD1 mouse at 15 mg/kg, po; settings: CD1, mouse, in vivo
[5] = Volume of distribution at steady state in CD1 mouse at 5 mg/kg, iv and 15 mg/kg, po; assay type: ADME, organism-based; settings: in vivo, read-out: Vdss; outline: as §1
Histone deacetylase 3 = Histone deacetylase 3 (Homo sapiens, UniProt O15379); assay: Inhibition of HDAC3 (unknown origin)
[6] = AUC (0 to infinity) in CD1 mouse at 5 mg/kg, iv; assay type: ADME, organism-based; design: time infinity, dose 5 mg/kg, route intravenous; settings: plasma; outline: as §1
[7] = target: Voltage-gated inwardly rectifying potassium channel KCNH2 (Homo sapiens, UniProt Q12809); assay: Displacement of [3H]astemizole from human ERG channel transfected in HEK293 cells after 60 mins by liquid scintillation counting analysis; assay type: cell-based
[8] = AUC (0 to infinity) in CD1 mouse at 15 mg/kg, po; assay type: ADME, organism-based; design: time infinity, dose 15 mg/kg, route oral; settings: plasma; outline: as §1
[9] = Tmax in CD1 mouse at 5 mg/kg, iv and 15 mg/kg, po; assay type: ADME, organism-based; settings: in vivo; outline: as §1
[10] = Clearance in CD1 mouse at 5 mg/kg, iv and 15 mg/kg, po; assay type: ADME, organism-based; settings: in vivo; outline: as §1
[11] = Metabolic stability in human liver microsomes after 30 mins by LC-MS/MS analysis; assay type: ADME, Microsome; settings: read-out: Stability
Outline: (§2)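 Compounds were incubated with mouse or human liver microsomal preparation for 30 min at 37 °C. The reaction was stopped with CH3CN. Unmetabolized compound was quantified by LC-MS/MS in MRM mode and reported as percent remaining. Replicates n ≥ 2, mean values given.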

[12] = Metabolic stability in mouse liver microsomes after 30 mins by LC-MS/MS analysis; assay type: ADME, Microsome; settings: read-out: Stability; outline: as §2

Histone deacetylase 3, sequence (O15379 whole entry): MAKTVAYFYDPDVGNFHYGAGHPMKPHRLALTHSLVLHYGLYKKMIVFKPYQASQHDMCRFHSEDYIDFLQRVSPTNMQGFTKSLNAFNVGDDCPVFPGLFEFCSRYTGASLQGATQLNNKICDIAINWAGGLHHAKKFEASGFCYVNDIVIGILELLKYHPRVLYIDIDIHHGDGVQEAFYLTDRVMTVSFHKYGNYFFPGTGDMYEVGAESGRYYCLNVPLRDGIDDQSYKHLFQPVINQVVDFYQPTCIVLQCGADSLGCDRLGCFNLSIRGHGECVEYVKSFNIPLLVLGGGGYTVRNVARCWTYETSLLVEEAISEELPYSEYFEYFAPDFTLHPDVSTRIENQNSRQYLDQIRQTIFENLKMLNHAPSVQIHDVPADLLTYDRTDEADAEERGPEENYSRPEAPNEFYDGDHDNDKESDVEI
Histone deacetylase 2, sequence (Q92769 whole entry): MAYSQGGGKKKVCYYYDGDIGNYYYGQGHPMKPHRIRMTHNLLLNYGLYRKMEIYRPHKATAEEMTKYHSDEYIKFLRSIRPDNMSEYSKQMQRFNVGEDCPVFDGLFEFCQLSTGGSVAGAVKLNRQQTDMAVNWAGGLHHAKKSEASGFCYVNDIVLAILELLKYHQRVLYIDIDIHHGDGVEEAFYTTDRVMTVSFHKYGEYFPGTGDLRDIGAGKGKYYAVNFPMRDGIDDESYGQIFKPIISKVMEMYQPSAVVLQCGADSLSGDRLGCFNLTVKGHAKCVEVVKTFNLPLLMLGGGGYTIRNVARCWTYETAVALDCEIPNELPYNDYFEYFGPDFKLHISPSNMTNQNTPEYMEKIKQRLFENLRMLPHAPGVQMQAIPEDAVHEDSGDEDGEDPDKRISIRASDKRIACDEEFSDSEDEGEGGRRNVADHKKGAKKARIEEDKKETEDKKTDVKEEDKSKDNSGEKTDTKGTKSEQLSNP
Voltage-gated inwardly rectifying potassium channel KCNH2, sequence (Q12809 whole entry): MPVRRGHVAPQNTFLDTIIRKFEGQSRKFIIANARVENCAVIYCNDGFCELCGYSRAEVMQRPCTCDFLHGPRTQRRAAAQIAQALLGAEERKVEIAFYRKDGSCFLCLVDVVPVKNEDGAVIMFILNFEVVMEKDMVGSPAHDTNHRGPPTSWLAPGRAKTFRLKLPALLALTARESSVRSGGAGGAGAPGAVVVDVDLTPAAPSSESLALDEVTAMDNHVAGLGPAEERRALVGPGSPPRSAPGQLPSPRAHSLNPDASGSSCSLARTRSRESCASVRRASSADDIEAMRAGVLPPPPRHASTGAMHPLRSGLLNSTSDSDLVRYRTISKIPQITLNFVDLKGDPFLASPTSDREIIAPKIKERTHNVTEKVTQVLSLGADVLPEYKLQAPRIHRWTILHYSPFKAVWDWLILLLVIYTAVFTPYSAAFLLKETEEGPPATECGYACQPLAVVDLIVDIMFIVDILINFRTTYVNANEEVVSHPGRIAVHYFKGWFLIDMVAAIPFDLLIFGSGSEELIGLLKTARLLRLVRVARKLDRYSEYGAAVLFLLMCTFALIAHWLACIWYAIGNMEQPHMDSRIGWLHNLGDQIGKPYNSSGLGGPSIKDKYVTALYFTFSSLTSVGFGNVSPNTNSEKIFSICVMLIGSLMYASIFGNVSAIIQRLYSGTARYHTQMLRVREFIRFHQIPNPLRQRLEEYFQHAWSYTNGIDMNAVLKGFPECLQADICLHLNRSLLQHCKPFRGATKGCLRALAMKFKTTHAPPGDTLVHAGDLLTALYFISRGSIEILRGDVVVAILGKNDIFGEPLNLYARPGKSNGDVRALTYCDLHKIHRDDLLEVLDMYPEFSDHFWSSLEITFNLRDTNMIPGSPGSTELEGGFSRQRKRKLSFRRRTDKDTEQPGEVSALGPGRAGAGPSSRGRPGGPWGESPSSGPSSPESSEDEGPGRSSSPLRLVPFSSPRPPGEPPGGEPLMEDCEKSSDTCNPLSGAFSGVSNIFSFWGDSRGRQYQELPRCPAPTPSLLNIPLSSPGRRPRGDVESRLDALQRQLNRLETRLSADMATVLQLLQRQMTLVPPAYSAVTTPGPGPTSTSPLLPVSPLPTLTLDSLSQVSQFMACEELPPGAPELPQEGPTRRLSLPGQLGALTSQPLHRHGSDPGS

SMILES	IC50 (A549) [nM]	IC50 (Histone deacetylase) [nM]	IC50 (HCT-116) [nM]	IC50 (K562) [nM]	bioavailability [1] [%]	IC50 (Histone deacetylase 2) [nM]	Cmax [2] [µM]	IC50 [3] [nM]	Cmax [4] [µM]	Vd [5] [L/kg]	IC50 (Histone deacetylase 3) [nM]	AUC(0-inf) [6] [ng·h/mL]	IC50 [7] [nM]	AUC(0-inf) [8] [ng·h/mL]	Tmax [9] [min]	clearance [10] [mL/min/kg]	remaining at 0.5 h [11] [%]	remaining at 0.5 h [12] [%]
CN1C(=O)c2cc(/C=C/C(=O)NO)ccc2OC12CCN(Cc1ccccc1)CC2	2220	136	979	1330														
O=C(/C=C/c1ccc2c(c1)C(=O)CC1(CCN(Cc3ccc(F)cc3)CC1)O2)NO	1320	108	777	681	27.6	310	11	190	1.83	5.9	90	1490	2380	1240	15	55.8		
O=C(/C=C/c1ccc2c(c1)C(=O)NC1(CCNCC1)O2)NO	4810	78	6860	8930														
O=C(/C=C/c1ccc2c(c1)C(=O)NC1(CCN(CCc3ccccc3)CC1)O2)NO	1420	91	469	494													68	46
CN1CCC2(CC1)Oc1ccc(/C=C/C(=O)NO)cc1C(=O)N2Cc1ccccc1	912	174	326	360													53	19
O=C(/C=C/c1ccc2c(c1)C(=O)CC1(CCN(CCc3ccccc3)CC1)O2)NO	551	113	201	180	51.1	190	6.34	160	2.49	8.6	130	1040		1600	15	79.8		
O=C(/C=C/c1ccc2c(c1)C(=O)N(Cc1ccccc1)C1(CCN(Cc3ccc(F)cc3)CC1)O2)NO	3040	667	2030	1570														
CN1C(=O)c2cc(/C=C/C(=O)NO)ccc2OC12CCNCC2	17900	204	12100	14200														
